Experimental data as given in ChEMBL document CHEMBL4828728, “Antiplasmodial 2-thiophenoxy-3-trichloromethyl quinoxalines target the apicoplast of Plasmodium falciparum” (Eur J Med Chem, 2021).
Activity calls are given as the source filed them. No cut-off for these calls is given here.

Columns and labels:
Plasmodium falciparum [1] = test: Antiplasmodial activity against multidrug-resistant Plasmodium falciparum K1 infected in human erythrocytes assessed as reduction in parasite growth incubated for 72 hrs by SYBR green I fluorescence based assay; type: functional, organism-based; conditions: K1, Erythrocyte
[2] = Selectivity index, ratio of CC50 for cytotoxicity against human HepG2 cells to EC50 for antiplasmodial activity against multidrug-resistant Plasmodium falciparum K1 infected in human erythrocytes; type: toxicity, cell-based; conditions: read-out: Ratio CC50/EC50
[3] = Aqueous solubility of the compound; type: physicochemical; conditions: buffer
[4] = Cytotoxicity against human HepG2 cells assessed as reduction in cell viability measured after 72 hrs by MTT assay; type: cell-based
Procedure, shortened: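 HepG2 in MEM with 10% FBS, 5×10³ cells/well; 24 h attachment, then serial dilutions (DMSO <0.5% final) for 72 h at 37 °C, wells checked for precipitate. MTT 0.5 mg/mL for 2 h, formazan in DMSO, A570 with 630 nm reference. Viability versus untreated; doxorubicin positive control; CC50 from dose-response curve, triplicates, mean of three independent experiments.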

Plasmodium falciparum [5] = test: Inhibition of apicoplast development in Plasmodium falciparum 3D7 assessed as delayed death phenotype at 0.3 uM measured during 48 hrs of three cycles of parasite development by SYBR green I based fluorescence assay; type: functional, organism-based
Procedure, shortened: (§1)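 3D7 cultures held at 0.3 μM or DMSO across three 48 h cycles, diluted 1/10 each cycle. At 48, 96 and 144 h, aliquots were lysed in SYBR Green I buffer (Tris pH 7.5, EDTA, saponin, Triton X-100) for 1 h at room temperature in the dark. Fluorescence read at 485/538 nm; growth expressed as treated/untreated ratio, n=3, SD.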

[6] = Aqueous solubility of the compound assessed as precipitation of the compound at >1.9 uM; type: physicochemical; conditions: buffer
Plasmodium falciparum [7] = test: Inhibition of apicoplast development in hepatic stage of Plasmodium falciparum NF135 infected in human hepatocytes assessed as condensation of apicoplast protein ACP signal incubated for 3 hrs with daily replacement of fresh medium containing compound until day 6 post infection by confocal microscopy; type: functional, organism-based; conditions: time 6.0 day
Procedure, shortened: (§2)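 Primary human hepatocytes infected with NF135 sporozoites (30,000/well), drug present from infection, washed at 3 h and renewed daily until fixing at day 6 (4% PFA). Apicoplast stained with anti-ACP antibody, parasites with anti-HSP70, DNA with DAPI, imaged by confocal microscopy. 100 parasites scored as normal or partially/completely altered apicoplast, given as percentage distribution.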

[8] = Toxicity in human hepatocytes assessed as reduction in nuclei number up to 30 uM by microscopic analysis; type: cell-based, Hepatocyte
Procedure, shortened: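 Cryopreserved primary human hepatocytes, 80,000 per collagen-coated well in William's E medium, inoculated with 30,000 NF135 sporozoites/well and centrifuged. Serial drug dilutions added with sporozoites, renewed daily until 4% PFA fixation at day 6. Stained with anti-HSP70 and DAPI; hepatocyte nuclei counted across scanned microscopic fields, treated versus control.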

Plasmodium falciparum [9] = test: Inhibition of apicoplast development in hepatic stage of Plasmodium falciparum NF135 infected in human hepatocytes assessed as proportion of schizonts with partial and complete alteration of apicoplast signal at 30 uM incubated for 3 hrs with daily replacement of fresh medium containing compound until day 6 post infection by confocal microscopy; type: functional; design: scale not given: the % may be the effect or the level left; conditions: time 6 day; procedure, shortened: as §2
Plasmodium falciparum [10] = test: Inhibition of apicoplast biogenesis in Plasmodium falciparum 3D7 assessed as reduction in apicoplast development, elongation and branching at 0.3 uM measured after 48 hrs by DAPI/TPT staining based epifluorescence microscopic analysis; type: functional, organism-based
Procedure, shortened: (§3)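 Sorbitol-synchronized (5%) 3D7 blood-stage cultures expressing HA-tagged TPT, grown in RPMI-HEPES with 5% AlbuMAX II, 2% hematocrit, 1% O2/5% CO2, 37 °C; exposed 48 h to 0.3 μM or DMSO. Fixed in 4% PFA/0.0075% glutaraldehyde, Triton-permeabilized, stained with anti-HA plus Alexa 488 secondary and DAPI; imaged by epifluorescence with DIC.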

Plasmodium falciparum [11] = test: Antiplasmodial activity against Plasmodium falciparum 3D7 assessed as reduction in parasite development by measuring defect in parasite replication at 0.3 uM measured after 48 hrs by DAPI/TPT staining based epifluorescence microscopic analysis; type: functional, organism-based; procedure, shortened: as §3
[12] = Genotoxicity in human HepG2 cells assessed as induction of alkali labile sites at 28 uM measured after 2 to 72 hrs by alkali comet assay; type: cell-based; conditions: hepg2, 28 µM, time 2-72 hrs
Procedure, shortened: (§4)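 HepG2 (passage 11-15, EMEM with 10% FBS) exposed to 5.6 or 28 μM for 2 h or 72 h; vehicle 0.5% DMSO; 1 mM MMS 2 h positive control. Alkaline comet: lysis pH 10 at 4 °C 1 h, unwinding 40 min at pH >13, electrophoresis 1 V/cm 20 min. DAPI staining, % tail DNA; median of 50 comets per duplicate gel, mean of three experiments ±SD.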

Plasmodium falciparum [13] = test: Inhibition of apicoplast development in Plasmodium falciparum 3D7 assessed as reduction in parasite growth at 0.3 uM measured during 48 hrs of first cycle of parasite development by SYBR green I based fluorescence assay; type: functional, organism-based; procedure, shortened: as §1
[14] = Genotoxicity in human HepG2 cells assessed as induction of DNA strand breaks at 28 uM measured after 2 to 72 hrs by alkali comet assay; type: cell-based; conditions: hepg2, 28 µM, time 2-72 hrs; procedure, shortened: as §4
Plasmodium falciparum [15] = test: Inhibition of apicoplast biogenesis in Plasmodium falciparum 3D7 assessed as loss of apicoplast at 0.3 uM measured after 48 hrs by DAPI/TPT staining based epifluorescence microscopic analysis; type: functional, organism-based; procedure, shortened: as §3
Plasmodium falciparum [16] = test: Antiplasmodial activity against Plasmodium falciparum 3D7 assessed as reduction in parasite development by measuring enriched culture in mid trophozite parasites at 0.3 uM measured after 48 hrs by DAPI/TPT staining based epifluorescence microscopic analysis; type: functional, organism-based; procedure, shortened: as §3
[17] = Cytotoxicity against CHO cells assessed as reduction in cell viability measured after 24 hrs by MTT assay; type: cell-based, Cricetulus griseus; conditions: chinese hamster
Procedure, shortened: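 CHO cells grown in RPMI with 10% FBS; 5×10³ cells/well, 24 h attachment, then compound dilutions (DMSO <0.5% final) for 24 h at 37 °C. Precipitate check, MTT 0.5 mg/mL 2 h, DMSO solubilization, A570/630. Percent viability against untreated; doxorubicin control; CC50 from dose-response, triplicates, mean of three independent experiments.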

[18] = Genotoxicity in human HepG2 cells assessed as induction of DNA strand breaks at 5.6 uM measured after 2 to 72 hrs by alkali comet assay; type: cell-based; conditions: hepg2, 5.6 µM, time 2-72 hrs; procedure, shortened: as §4
[19] = Genotoxicity in human HepG2 cells assessed as induction of alkali labile sites at 5.6 uM measured after 2 to 72 hrs by alkali comet assay; type: cell-based; conditions: hepg2, 5.6 µM, time 2-72 hrs; procedure, shortened: as §4
Plasmodium falciparum [20] = test: Antiplasmodial activity against Plasmodium falciparum NF135 sporozoites infected in human hepatocytes assessed as reduction in parasite size without affecting parasite number incubated for 3 hrs with daily replacement of fresh medium containing compound until day 6 post infection by fluorescence microscopic analysis; type: functional, organism-based; conditions: Hepatocyte, time 6.0 day
Procedure, shortened: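 Cryopreserved primary human hepatocytes seeded at 80,000/well on collagen I in supplemented William's E, then infected with 30,000 NF135 sporozoites/well from A. stephensi salivary glands. Plates centrifuged 10 min, serial drug dilutions added at infection, washed at 3 h, drug medium renewed daily. Fixed day 6 in 4% PFA, EEFs stained with anti-HSP70 plus DAPI, counted by fluorescence microscopy or high-content imaging.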

[21] = Cytotoxicity against African green monkey Vero cells assessed as reduction in cell viability measured after 48 hrs by MTT assay; type: cell-based; conditions: chlorocebus sabaeus
Procedure, shortened: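 Vero cells in MEM with 10% FBS; 5×10³ cells/well, 24 h attachment, then compound dilutions (DMSO <0.5% final) for 48 h at 37 °C. Precipitate check, MTT 0.5 mg/mL 2 h, DMSO solubilization, A570/630. Viability relative to untreated; doxorubicin control; CC50 from dose-response, triplicates, mean of three independent experiments.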

Plasmodium falciparum [22] = test: Antiplasmodial activity against Plasmodium falciparum 3D7; type: functional, organism-based

| SMILES | EC50 (Plasmodium falciparum [1]) | selectivity ratio [2] | solubility [3] | CC50 at 72 h [4] | also measured |
| --- | --- | --- | --- | --- | --- |
| Clc1ccccc1Sc1nc2ccccc2nc1C(Cl)(Cl)Cl | 0.5 µM | 73.8 | Soluble | 36.9 µM | – |
| C[C@H]1c2cccc(O)c2C(=O)C2=C(O)[C@]3(O)C(=O)C(C(N)=O)=C(O)[C@@H](N(C)C)[C@@H]3[C@@H](O)[C@@H]21 [DOXYCYCLINE] | 6 µM | 3.3 | – | – | – |
| O=[N+]([O-])c1ccc(Sc2nc3ccccc3nc2C(Cl)(Cl)Cl)cc1 | 0.25 µM | 79.6 | Soluble | 19.9 µM | – |
| Clc1cccc(Sc2nc3ccccc3nc2C(Cl)(Cl)Cl)c1 | 0.41 µM | 93.4 | Soluble | 38.3 µM | – |
| Cc1nc2ccccc2nc1Sc1ccccc1 | > 50 µM | – | – | > 25 µM | Activity (Plasmodium falciparum [5]): inactive |
| FC(F)(F)c1nc2ccccc2nc1Sc1ccccc1 | > 50 µM | – | – | > 50 µM | – |
| FC(F)(F)c1ccc(Sc2nc3ccccc3nc2C(Cl)(Cl)Cl)cc1 | 0.5 µM | 59.8 | Soluble | 29.9 µM | – |
| Fc1ccccc1Sc1nc2ccccc2nc1C(Cl)(Cl)Cl | 0.32 µM | 127 | Soluble | 40.5 µM | – |
| CCN(CC)CCCC(C)Nc1ccnc2cc(Cl)ccc12 (stereo not given) [CHLOROQUINE] | 0.8 µM | – | – | – | – |
| COc1ccc(Sc2nc3ccccc3nc2C(Cl)(Cl)Cl)cc1 | 0.65 µM | > 3 | – | > 1.9 µM | solubility [6]: Insoluble |
| Clc1ccc(Sc2nc3ccccc3nc2C(Cl)(Cl)Cl)cc1 | 0.5 µM | 77.2 | – | – | – |
| FC(F)(F)Oc1ccc(Sc2nc3ccccc3nc2C(Cl)(Cl)Cl)cc1 | 0.36 µM | 58.3 | Soluble | 21 µM | – |
| Fc1cccc(Sc2nc3ccccc3nc2C(Cl)(Cl)Cl)c1 | 0.31 µM | 116 | Soluble | 35.9 µM | – |
| c1ccc(Sc2cnc3ccccc3n2)cc1 | > 50 µM | – | – | > 50 µM | – |
| COc1ccccc1Sc1nc2ccccc2nc1C(Cl)(Cl)Cl | 0.74 µM | 56.8 | Soluble | 42.6 µM | – |
| Cc1ccc(Sc2nc3ccccc3nc2C(Cl)(Cl)Cl)cc1 | 1.5 µM | 46.5 | Soluble | 69.7 µM | – |
| O=C1C(O)=C([C@H]2CC[C@H](c3ccc(Cl)cc3)CC2)C(=O)c2ccccc21 [ATOVAQUONE] | 0.001 µM | – | – | > 15.6 µM | – |
| COc1ccc(Cl)c(Sc2nc3ccccc3nc2C(Cl)(Cl)Cl)c1 | 0.46 µM | 127 | Soluble | 58.4 µM | – |
| ClC(Cl)(Cl)c1nc2ccccc2nc1Sc1ccccc1 | 0.32 µM | 175 | Soluble | 56 µM | inhibition (Plasmodium falciparum [7]): Active; Activity [8]: Non-Toxic; Activity (Plasmodium falciparum [9]): 93%; inhibition (Plasmodium falciparum [10]): Active; Activity (Plasmodium falciparum [11]): Active; Activity [12]: Non-Toxic; Activity (Plasmodium falciparum [13]): Active; Activity [14]: Non-Toxic; inhibition (Plasmodium falciparum [15]): Active; Activity (Plasmodium falciparum [16]): Active; CC50 at 24 h [17]: 58.5 µM; Activity (Plasmodium falciparum [5]): Active; Activity [18]: Non-Toxic; Activity [19]: Non-Toxic; Activity (Plasmodium falciparum [20]): Dose-Dependent Effect; CC50 at 48 h [21]: 63.5 µM |
| Oc1cc(Cl)ccc1Oc1ccc(Cl)cc1Cl [TRICLOSAN] | – | – | – | – | EC50 (Plasmodium falciparum [22]): 1.55 µM |
| Fc1ccc(Sc2nc3ccccc3nc2C(Cl)(Cl)Cl)cc1 | 0.36 µM | 85.6 | Soluble | 30.8 µM | – |
| Clc1cccc(Sc2nc3ccccc3nc2C(Cl)(Cl)Cl)c1Cl | 0.31 µM | 112 | Soluble | 34.6 µM | – |
| Clc1ccc(Sc2nc3ccccc3nc2C(Cl)(Cl)Cl)c(Cl)c1 | 0.9 µM | > 34.7 | Soluble | > 31.2 µM | – |
| ClC(Cl)(Cl)c1nc2ccccc2nc1Sc1ccc(Br)cc1 | 0.46 µM | 93 | Soluble | 42.2 µM | – |
